Assay results gathered from unrelated publications.
Compare with care: the assays were run in different laboratories.
Target: High affinity nerve growth factor receptor (NTRK1, Homo sapiens, UniProt P04629)

SMILES	read-out	technique	tested at	remaining binding [%]
CC1CCCN1c1nccc(-c2cnn3ncccc23)n1 (stereo not shown)	binding	–	1 µM	87
CN1CCN(c2ccc(Nc3nccc(-c4ccccc4)n3)cc2C(F)(F)F)CC1	binding	–	10 µM	9.2
C=CC(=O)N1CCC(C(=O)NCC(=O)N2CCN(c3nc(-c4cnc(N)nc4C(F)F)nc(N4CCOCC4)n3)CC2)CC1	binding	competition with immobilised ligand	1 µM	81
CCN1CCN(Cc2ccc(C(=O)Nc3ccc(C)c(Oc4ccc5c(c4)CC(=O)N5)c3)cc2C(F)(F)F)CC1	binding	competition with immobilised ligand	1 µM	100
CC(C)(O)c1cncc(-c2nc3ccc(F)cc3n2C2CC2)c1	cell-free assay	competition with immobilised ligand	1 µM	100
COc1cnc(Nc2cccc(S(N)(=O)=O)c2)nc1N1CCN(c2ccccc2)C(=O)C1	binding	competition with immobilised ligand	1 µM	100
O=C(c1ccc(Nc2nccc(-c3cc4ccccc4s3)n2)cc1)N1CCC(N2CCCC2)CC1	binding	competition with immobilised ligand	1 µM	25
N#CC1(c2ccccn2)CCN(Cc2cc(C(=O)N3CCCC3)c(=O)n3ccccc23)CC1	cell-free assay	competition with immobilised ligand	1 µM	100
CN(C)c1nccc(-c2cnn3ncccc23)n1	binding	–	1 µM	68
Nc1ncc2c(n1)-c1c([nH]c3ccc(C#CC4CC4)cc13)CCCC2	binding	competition with immobilised ligand	1 µM	69
O=S(=O)(NC1CCC(c2cc(F)ccc2F)(S(=O)(=O)c2ccc(Cl)cc2)CC1)C(F)(F)F (stereo not shown)	cell-free assay	competition with immobilised ligand	1 µM	76
C[C@H]1CCN(c2nccc(-c3cnn4ncccc34)n2)C1	binding	–	1 µM	68
Cc1cc(-n2nc(Cc3cc(F)cc(C(F)(F)F)c3)nc2C)ccc1C(N)=O	cell-free assay	competition with immobilised ligand	1 µM	97
O=C(c1ccc(Nc2ncc(Cl)c(-c3ccc(Cl)s3)n2)cc1)N1CCC(N2CCCC2)CC1	binding	competition with immobilised ligand	1 µM	1.3
O=C(NCCCC1CCCCC1)c1ccc(CNC(=O)c2cnn(-c3ccccc3)c2C(F)(F)F)cc1	cell-free assay	competition with immobilised ligand	0.1 µM	100
CN(CCCC(F)(F)F)c1nccc(-c2cnn3ncccc23)n1	binding	–	1 µM	100
